Most compounds without a hit are left out; they make up all but 4.6% or so of the library.
OX1R antag-1 – OX1R (human) antagonism; O43613; OX1R-expressing cells, FRET antagonist read-out; 1.8% of 330,000 active; AID 485270; inhibition, % at 6.6 µM; in the data active = inhibition mostly above about 38%, no sharp cut-off; inactive = mostly below about 40%;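 also: 0% = agonist challenge alone and 100% = reference antagonist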
Target sequence (O43613 whole entry, looked up): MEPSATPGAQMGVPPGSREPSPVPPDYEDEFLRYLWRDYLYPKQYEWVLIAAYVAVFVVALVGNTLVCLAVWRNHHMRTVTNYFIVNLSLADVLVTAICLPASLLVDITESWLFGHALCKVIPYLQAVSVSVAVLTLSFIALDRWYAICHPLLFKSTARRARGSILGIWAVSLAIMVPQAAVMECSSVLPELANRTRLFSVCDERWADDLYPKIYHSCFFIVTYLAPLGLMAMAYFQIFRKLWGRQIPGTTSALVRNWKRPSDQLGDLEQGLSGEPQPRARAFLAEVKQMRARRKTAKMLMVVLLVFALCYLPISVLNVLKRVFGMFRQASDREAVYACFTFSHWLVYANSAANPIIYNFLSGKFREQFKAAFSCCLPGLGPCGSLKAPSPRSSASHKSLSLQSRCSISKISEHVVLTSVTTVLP
TAAR1 ag – agonists of human TAAR1 | Q96RJ0 | AID 624467 | CHO RD-HGA16 TAAR1, Fluo-8 calcium fluorescence; vehicle wells 0%, saturating PEA agonist 100% | activation, % at 3 µM | 0.99% of 360,000 active;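 active = activation above the mean activation of all test compounds in the run plus 3 SD, cut at about 38% in these data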
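Test system: RD-HGA16 (CHO) cells co-expressing Gα16 and hTAAR1 | Doses: Single dose, 3 µM | Schedule: 17-24 h seeding, 75 min 37 °C dye, 30 min RT | Evaluation: % activation from peak over basal fluorescence ratio, DMSO-to-PEA scaled | Technique: Kinetic Fluo-8 calcium fluorescence | Benchmarks: Low control DMSO, high control PEA (EC100)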
OX1R antag-2 – human HCRTR1 antagonism | CHO/OX1R cells, Fluo-8 calcium fluorescence, orexin A | inhibition, % at 5 µM | 0.43% of 330,000 active;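 active = inhibition above its plate's threshold, mean inhibition of all tested compounds on the plate plus 3 SD, cut at about 37% in these data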;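 also: 0% = orexin A challenge wells and 100% = SB-334867-A antagonist wells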
CHO parental Ca – counter-screen: ATP calcium response change in parental CHO cells; inhibition, % at 5.6 µM; parental CHO-K1, ATP-induced calcium, Fluo-8 fluorescence; AID 463079; 0.63% of 330,000 active;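 active = inhibition above that plate's mean sample inhibition plus 3 SD, cut at about 26% in these data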;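 also: 0% = ATP-challenged DMSO wells and 100% = DMSO wells without ATP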
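Assay system: untransfected parental CHO cell line. Also added: ATP agonist challenge. Dosing: one dose, 5.6 µM nominal. Measured by: Fluo-8 fluorescence. Read-out: % inhibition. Benchmarks: ATP wells versus no-ATP DMSO wells. Repeats: no replicates.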
GPR7 antagonist – blocks human GPR7 receptor signaling | 1.1% of 290,000 active | GPR7-expressing cells, fluorescence antagonist assay | inhibition, % at 4.4 µM; in the data active = inhibition above about 16%, passing the limit was not always enough;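 also: cells stimulated with the agonist NPW; 0% = agonist with vehicle and 100% = vehicle without agonist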
TAAR1 antag – human TAAR1 antagonism; Q96RJ0; AID 624466; 1.5% of 360,000 active; CHO RD-HGA16 TAAR1, Fluo-8 calcium fluorescence, antagonist; inhibition, % at 3 µM;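 active = inhibition above a per-plate cutoff, the mean inhibition of test compounds on that plate plus 3 SD, cut at about 49% in these data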;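 also: 0% = DMSO plus EC80 beta-PEA response and 100% = DMSO alone without agonist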
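Test system: RD-HGA16 CHO cells with stable hTAAR1 and Gα16 / Probe or stimulus: EC80 β-phenethylamine stimulus / Times: seeding 17-24 h prior, 75-min 37 °C, 30-min RT dye loading / Detection: Fluo-8 calcium-sensitive fluorescence / Read-out basis: % inhibition scaled between DMSO and EC80 PEA controls / Repeats: singlicate, one well per test compound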
Starred values were filed as active, the others as inactive; . = no result shown.

SMILES | OX1R antag-1 | TAAR1 ag | OX1R antag-2 | CHO parental Ca | GPR7 antagonist | TAAR1 antag
CC1=C(C(=O)N(C)C)CC(CC(=O)NCCCN(C)C)C(=O)N1Cc1ccccc1 (stereo unspecified) | . | 0 | . | . | . | -8
COc1cc(/C=N/NS(=O)(=O)c2ccc(C)c([N+](=O)[O-])c2)ccc1O | 16 | 1 | -2 | 3 | -10 | -27
CCN1CCc2c(OCC(=O)Nc3ccccc3)cccc2C1=O | 11 | 2 | -10 | -11 | -8 | 1
Cc1ccc(S(=O)(=O)Nc2ccc(C(=O)N3CCCC3)cc2)cc1 | 11 | 2 | -27 | -4 | -9 | -8
COc1ccc(CCNS(=O)(=O)CCNC(=O)c2ccccc2)cc1 | 2 | 20 | -27 | -22 | . | 19
CCc1ccc(NC(=O)N2CCC(c3ccccc3)C2)cc1 (stereo unspecified) | 11 | 0 | -7 | -19 | -10 | -12
Cc1ccc(Nc2cccccc2=O)cc1 | 11 | 10 | -8 | -8 | -8 | -1
Cc1cccc2c3c([nH]c12)CCNC3 | 9 | 40* | -4 | 9 | 5 | 28
CCCCn1nc(C(=O)Nc2ccc(-n3cnnn3)cc2)c2ccccc2c1=O | 5 | 24 | -16 | -14 | . | 52*
Cc1cccc(C)c1NC(=O)COC(=O)c1c2c(nc3ccccc13)/C(=C\c1ccc3c(c1)OCO3)CCC2 | 39 | 26 | 45 | 38 | 4 | 53*
COc1ccccc1Nc1nc(NCCO)nc(N)c1[N+](=O)[O-] | 20 | 21 | -18 | -6 | -11 | 9
O=C(COC(=O)C1CCN(/C=C/C(=O)C(F)(F)F)CC1)Nc1cccc(F)c1 | 0 | 5 | -13 | -2 | 3 | 2
COc1cccc(NC(=O)c2nnn(CC(=O)Nc3cc(C)cc(C)c3)c2N)c1 | -3 | 5 | -3 | 10 | -3 | -15
CCOc1cc(OCC)cc(C(=O)N2CCC[C@H]2C(=O)N2CCC[C@H]2C(=O)NCc2ccccn2)c1 | . | 1 | . | . | . | 6
COc1ccc(N(C)S(=O)(=O)c2cccc(C(=O)OCC(=O)N(C)c3ccccc3)c2)cc1 | 11 | 16 | -2 | -19 | . | 56*
COc1cc(-c2nc3ccccn3c2N)ccc1O | 16 | 1 | -17 | -11 | 4 | 3
O=C(N[C@H](C(=O)N1CCC[C@H]1C(=O)NCc1ccccc1)c1ccccc1)c1ccc(Cl)c(Cl)c1 | . | -1 | . | . | . | -3
Cc1cc(C)cc(-n2ncc3c2CCCC3NC(=O)c2ccccc2)c1 (stereo unspecified) | . | 4 | . | . | . | -7
CC[C@H](C)[C@@H](C(=O)NCCCCCCCCCCC(=O)N1CCN(C(=O)OC(C)(C)C)CC1)n1cc(CCCCN=C(NC(=O)OC(C)(C)C)NC(=O)OC(C)(C)C)nn1 | 27 | . | -9 | -14 | . | .
Cc1cc(CN2C(=O)c3ccccc3C2=O)on1 | 4 | 13 | -9 | -13 | -20 | -4
Cc1[nH]c2ccc(C(=O)OCCN(C)C)cc2c1C | 15 | 17 | -4 | -8 | -11 | -10
O=C(Nc1ccccc1)N(Cc1ccccc1)C1=NCCS1 | 12 | 40* | -2 | -8 | 0 | 5
O=c1ccn([C@@H]2O[C@H](CNCc3cccc4c3sc3ccccc34)[C@@H](O)[C@H]2O)c(=O)[nH]1 | . | 1 | . | . | . | -22
Cc1c(NC(=O)/C(C#N)=C/c2ccc(-c3ccccc3Cl)o2)c(=O)n(-c2ccccc2)n1C | 75* | 1 | -1 | -35 | 2 | -3
O=[N+]([O-])c1ccc(N=Nc2c(Cl)cc(O)cc2Cl)cc1 | 58* | 3 | 39* | 67* | 62* | 59*
SMILES | OX1R antag-1 | TAAR1 ag | OX1R antag-2 | CHO parental Ca | GPR7 antagonist | TAAR1 antag
COC(=O)[C@]12C[C@H](CC(=O)NCc3cccs3)C(=O)N(Cc3ccccc3)C1=C[C@H](C(C)(C)C)O[C@@H]2C | . | 0 | . | . | . | -35
O=C(O)CCc1ccc(S(=O)(=O)NCCc2ccccc2)cc1 | 4 | 37* | -11 | 1 | -3 | 24
COc1ccc(/C=N/NC(=O)CCn2c3ccccc3c3ccccc32)cc1OC | 59* | 16 | 7 | -19 | -3 | 16
CC(C)C[C@H]1COc2c(Cl)cccc2S(=O)(=O)N1 | . | -1 | . | . | . | -4
Nc1nc2c(s1)CCc1c-2cnn1-c1ccccc1 | 61* | . | 5 | -16 | 20 | .
CN1C(=O)c2ccc(C(=O)Nc3nccs3)cc2C1=O | 73* | 1 | -19 | -10 | 9 | 8

High-throughput results from PubChem.
